Screens as filed in PubChem BioAssay.
This is a sample that favours compounds with a hit; in the whole collection about 1.3% have one here.
ANO1 activ: activates or potentiates the mouse TMEM16A chloride channel; AID 623877; 0.3% of 340,000 active; HEK293 TMEM16A/YFP-H148Q/I152L, iodide quench fluorescence; active compounds read low; B-score at 10 µM; Q8BHY3;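 active means fluorescence-ratio B-score plate-corrected deviation score at least 3 library SD below zero, with starting fluorescence score within 5 deviations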;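 further: channel opened by trigger with iodide after compound preincubation; score built on the fluorescence ratio of max minus min over baseline; more negative score means more quench and so TMEM16A activation or potentiation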
Target sequence (Q8BHY3 whole entry, looked up): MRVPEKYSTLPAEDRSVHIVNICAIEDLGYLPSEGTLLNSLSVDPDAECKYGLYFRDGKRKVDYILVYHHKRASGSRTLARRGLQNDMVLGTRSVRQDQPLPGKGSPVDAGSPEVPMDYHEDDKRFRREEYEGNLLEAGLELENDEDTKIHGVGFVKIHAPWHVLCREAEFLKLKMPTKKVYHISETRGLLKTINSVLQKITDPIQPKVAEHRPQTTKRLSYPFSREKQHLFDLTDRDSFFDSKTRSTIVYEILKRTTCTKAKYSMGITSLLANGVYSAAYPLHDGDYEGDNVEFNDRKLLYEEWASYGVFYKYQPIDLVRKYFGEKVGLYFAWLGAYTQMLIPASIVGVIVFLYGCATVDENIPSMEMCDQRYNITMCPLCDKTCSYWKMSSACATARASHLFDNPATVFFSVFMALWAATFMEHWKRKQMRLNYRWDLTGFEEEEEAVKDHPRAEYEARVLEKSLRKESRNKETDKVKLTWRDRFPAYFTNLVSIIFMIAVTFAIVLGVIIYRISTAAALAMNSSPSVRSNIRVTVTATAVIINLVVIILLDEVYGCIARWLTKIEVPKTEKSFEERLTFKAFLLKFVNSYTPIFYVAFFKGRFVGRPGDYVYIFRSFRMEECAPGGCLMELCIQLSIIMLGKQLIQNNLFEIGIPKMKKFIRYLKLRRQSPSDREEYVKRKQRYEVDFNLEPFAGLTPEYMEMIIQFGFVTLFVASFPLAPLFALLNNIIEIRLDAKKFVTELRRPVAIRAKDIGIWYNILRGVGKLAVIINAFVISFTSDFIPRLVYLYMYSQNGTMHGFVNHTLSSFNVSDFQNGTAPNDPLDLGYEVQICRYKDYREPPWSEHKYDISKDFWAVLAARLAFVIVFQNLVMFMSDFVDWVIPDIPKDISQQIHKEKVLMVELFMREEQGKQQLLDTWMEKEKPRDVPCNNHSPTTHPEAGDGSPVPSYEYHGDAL
MT1-MMP act inh: MT1-MMP (human) activation inhibition | P50281 | GFP/RFP ratio change, % at 20 µM | HT1080 RFP-PRO-GFP cells, GFP/RFP ratio fluorescence, overnight; percent of plate control window, DMSO zero | 0.061% of 360,000 active | AID 651647;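 active means GFP/RFP ratio change of at least 30% with cell ATP level not reduced by more than half and red fluorescence within 50% of control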
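Test system: HT1080 cells expressing an RFP-PRO-GFP fluorescent reporter construct / Compound dosing: single-point 20 µM compound, 1% DMSO / Schedule: cells overnight before dosing, compound overnight, 37 °C, 5% CO2 / Evaluation: GFP/RFP fluorescence ratio / Control set: DMSO and RFP-L50D-GFP cell wells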
ANO1 block: mouse TMEM16A channel inhibition, primary screen | Q8BHY3 | HEK293 TMEM16A/YFP iodide influx fluorescence, ionomycin | normalized B-score (activity score, 25-100; higher = stronger inhibition) at 10 µM | 1.2% of 310,000 active | AID 588511;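 active means ratio plate-corrected score three or more library SD toward inhibition, starting fluorescence score within five deviations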;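 further: score derived from kinetic fluorescence span divided by baseline fluorescence per well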
DAGLB inhibitor: blocks human DAGLB lipase activity | HEK293T DAGLB membrane lysate, EnzChek fluorogenic substrate | inhibition, % at 5.17 µM | 0.059% of 340,000 active; in the data active means inhibition above about 34%;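 further: 0% = enzyme with vehicle and 100% = wells lacking enzyme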
MT1-MMP act val: blocks activation of human MT1-MMP in validation testing; HT1080 RFP-PRO-GFP cells, GFP and RFP fluorescence ratio, overnight; inhibition, % at 20 µM; 10% of 200 active; shares compounds with MT1-MMP act inh; AID 652235;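 active means inhibition of at least 50% in the primary cell screen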
Starred values were filed as active, the others as inactive; i = inactive; . = not tested or not shown.

SMILES	ANO1 activ	MT1-MMP act inh	ANO1 block	DAGLB inhibitor	MT1-MMP act val
CC(C)c1ccc(NC(=S)Nc2ccc(OC(F)(F)F)cc2)cc1	i	-2	i	-2	.
CNc1ccccc1C(C)(C)c1cc(-c2cccc(Br)c2)no1	i	62*	i	-8	54*
O=C(NNc1c2ccccc2nc2ccccc12)c1ccc(Cl)cc1	i	40*	i	7	26
Nc1ccc(N2CCN(C(=O)c3cccs3)CC2)cc1	i	33*	i	7	1
COC(=O)C1=CN(c2ccc(C)cc2)C(N)=C(C#N)C1c1ccccc1F (stereo not given)	.	5	.	.	.
Cc1cc2cc(CNC(=S)Nc3ccc(OC(F)F)cc3)ccc2n1C	i	47*	i	22	19
CN(C)c1ccc(Cc2cc3c(O)ccc(O)c3cc(Cc3ccc(N(C)C)cc3)c2=O)cc1	i	33*	.	14	23
CN(CCCS(=O)(=O)[O-])c1ccc(/C=C/c2ccc3ccccc3[n+]2C)cc1	i	40*	i	2	17
O=C(O)c1ccccc1C(=O)Nc1ccc(Nc2ccccc2)cc1	.	33*	.	5	11
Cc1c(C(=O)N(Cc2ccccc2)C(C)C)oc2ccc(S(=O)(=O)N3CCOCC3)cc12	i	-3	i	0	.
O=c1[nH]cnc2sc(-c3ccccc3)cc12	i	34*	i	-2	1
CCn1c(O)c(/C=N/n2cnnc2)sc1=S	i	30*	i	-3	3
CCOC(=O)N1N=C(c2ccc(C)cc2)CC1(O)C(F)(F)F (stereo not given)	i	1	i	-2	.
CCSc1nc(=S)n(Cc2ccccc2)c(C)c1C(C)=O	i	35*	i	1	8
CC1=NN(c2ccccc2)C(=O)/C1=C/C=C/C=C/N(C)C	i	40*	i	15	38
O=C(O)c1cccc(N2C(=O)CSC2=S)c1	i	36*	i	0	8
COc1ccc2sc(/C=C/c3ccccc3O)[n+](C)c2c1	i	34*	.	.	8
CN(C)c1ccc(N=Cc2cccn2C)cc1	i	39*	i	9	2
Cc1ccc(C(=O)NNc2c3ccccc3nc3ccccc23)cc1	i	37*	i	28	39
Cc1cc(C)c(C#N)c(SCSCc2ccccc2)n1	i	-1	i	-15	.
O=C(/C=C/c1cn(CC(O)CN2CCCCC2)c2ccccc12)c1ccccc1 (stereo not given)	i	-3	.	1	.
CC(O)(CC(=O)CC(=O)c1ccccc1)c1ccccc1 (stereo not given)	i	-11	.	-6	.
N#C/C(=C/c1cccc(O)c1)C(=O)NCc1ccc(Cl)cc1	i	0	i	-2	.
CCOC(=O)N1CCN(C(=O)C[C@@H]2C[C@@]3(C(=O)OC)CCCCC=C3N(Cc3cccc4ccccc34)C2=O)CC1	.	7	.	.	.
O=C(NC1CCCC1)C(c1ccccc1)n1c(Cc2cc(F)cc(F)c2)nc2ccccc21 (stereo not given)	.	-5	.	.	.
SMILES	ANO1 activ	MT1-MMP act inh	ANO1 block	DAGLB inhibitor	MT1-MMP act val
CN1C(=O)/C(=C2/C=Cc3ccccc3N2CCCS(=O)(=O)O)SC1=S	i	42*	i	17	39
Cc1ccc(NC(=S)NCc2ccc3c(c2)cc(C)n3C)c(C)c1	i	33*	i	0	6
C#CCNC(=O)C[C@@H]1C[C@@]2(C(=O)OCC)CCCC=C2N(Cc2ccc3c(c2)OCO3)C1=O	.	11	.	.	.
C[C@@H]1CN([C@H](C)CO)C(=O)CCCn2nncc2CO[C@H]1CN(C)Cc1cccc2c1OCCCO2	.	6	.	-1	.
CSc1ccccc1CNc1nc(NCC2CC2)nc2ccsc12	.	12	.	.	.
CCC1(C)Cc2c(sc3[nH]c(=S)[nH]c(=S)c23)CO1 (stereo not given)	i	2	i	1	.
CNc1c(C(=O)O)ccc2c1C(=O)c1ccccc1C2=O	i	34*	i	10	26
Nc1ccc(N2CCN(C(=O)c3ccco3)CC2)cc1	i	43*	i	3	1
CCN(Cc1ccccc1)c1ccccc1	i	-2	.	-3	.
Cc1ccc(Oc2c(C=O)c3ccccc3n2C)cc1	i	-8	i	-6	.
Oc1ccc(N=Nc2cccc(C(F)(F)F)c2)cc1C=Nc1ccc(N2CCOCC2)cc1	i	45*	i	5	14
O/N=C/c1ccc2cccc(OCc3ccccc3)c2n1	i	1	i	-9	.
CCn1c(=O)c(=O)[nH]c2cc(C(=O)NC3CCCc4ccccc43)ccc21 (stereo not given)	i	31*	i	2	34
COCOCCn1cc(CN2CCS(=O)(=O)N(Cc3ccc(-c4ccc(OC)c(OC)c4)cc3)C(C)C2=O)nn1 (stereo not given)	.	-2	.	0	.
Cc1cccc2c1NC1(CCCC1)CC2C (stereo not given)	i	30*	i	.	-1
CCN(C(=O)COC(=O)c1ccc2ccccc2n1)c1c(N)n(Cc2ccccc2)c(=O)[nH]c1=O	i	-3	.	3	.
O=C1c2ccccc2C(=O)c2c(NCCCN(CCO)CCO)cccc21	i	30*	.	.	28
COc1ccc(/C=C2\CCCC(C(=O)C(F)(F)F)=C2O)cc1	i	0	i	-3	.
Nc1ccc(NC(=O)c2ccccc2)c2c1C(=O)c1ccccc1C2=O	i	38*	i	2	27
Cc1cc2nc3n(c2cc1C)CC1CC(C(=O)NCc2cccc(Br)c2)N(C)C31 (stereo not given)	i	2	i	1	.
CCCN1/C(=C2/SC(=S)N(CC)C2=O)C=Cc2ccccc21	i	40*	i	33	35
COC(=O)CCC(NS(=O)(=O)OCC(Cl)(Cl)Cl)c1ccccc1 (stereo not given)	i	1	i	2	.
CC(=O)Oc1ccc2oc(/C=C/N(C)C)c([N+](=O)[O-])c2c1	i	45*	i	6	36
COc1ccc(-c2nnc(NC(=O)CSc3ccc(Cl)cc3)s2)cc1OC	i	37*	i	1	6
O=C(OCc1cc(=O)n2ccsc2n1)c1ccccc1NCCO	i	-6	.	3	.
SMILES	ANO1 activ	MT1-MMP act inh	ANO1 block	DAGLB inhibitor	MT1-MMP act val
CCCOc1ccc(C(=O)O/N=C(\CC)c2ccc(C)cc2)cc1	i	-2	i	-22	.
Cc1cc2ccccc2n1CCNC(=O)C1CCCCC1	i	38*	i	0	2
C/C(=C/c1oc2ccc(O)cc2c1[N+](=O)[O-])N(C)C	i	43*	i	10	32
CCN(CC)S(=O)(=O)c1cccc(NC(=O)COC(=O)CCC(=O)c2cccs2)c1	i	2	i	0	.
CSc1nc(NCc2ccco2)c2ccccc2n1	i	11	i	-6	.
Cc1cc2ccccc2n1CCNC(=O)C1CC1	i	32*	i	3	2
CC1C(=O)N(Cc2cn(CC3CCCCC3)nn2)CCS(=O)(=O)N1Cc1ccc(-c2ccc(Cl)cc2)cc1 (stereo not given)	.	40*	.	-1	11
CCc1nc2ccc(C(=O)NCCCN3CCCC3=O)cn2c1N(C)Cc1ccc(OC)cc1	.	-4	.	.	.
